According to ChEMBL document CHEMBL5512642, “Novel triterpenoid pyrones, phthalimides and phthalates are selectively cytotoxic in CCRF-CEM cancer cells - Synthesis, potency, and mitochondrial mechanism of action” (Eur J Med Chem, 2024):
Active and inactive are the calls of the source. The calls are words filed in the database; no cut-off is given here.

How the values were obtained:
CCRF-CEM [1] = assay: Induction of apoptosis in human CCRF-CEM cells assessed as early apoptotic cells at 1 time IC50 incubated for 24 hrs by Annexin V and propidium iodide staining based flow cytometry analysis (reference value: 1.4%); assay type: functional
K562 = assay: Cytotoxicity against human K562 cells assessed as reduction in cell viability incubated for 72 hrs by MTS assay; assay type: functional, cell-based; conditions: K562, 72 h
[2] = Metabolic stability in human liver microsomes assessed as compound remaining at measured at 30 mins in presence of NADPH by RF-MS analysis; assay type: ADME, Microsome; conditions: read-out: Stability
Summary of the method: (§1)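 Human liver microsomes with NADPH cofactor to assess phase I oxidation. Compound remaining sampled at 15, 30 and 60 min; intrinsic clearance derived and categorized. Run in triplicate.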

[3] = Cytotoxicity against human MRC5 cells assessed as reduction in cell viability incubated for 72 hrs by MTS assay; assay type: toxicity, cell-based
[4] = Apparent permeability of the compound across apical to basolateral side in MDCK-MDR1 cells assessed as compound recovery at 10 uM incubated for 1 hr by RF-MS analysis; assay type: ADME, cell-based, Canis lupus familiaris; conditions: dog, read-out: Activity
Summary of the method: (§2)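 Caco-2 and MDCK-MDR1 monolayers; transport measured in both directions, apical→basolateral and basolateral→apical. Efflux ratio taken from the two directions; ER > 2 counted as active efflux. Compound recovery reported. Cell-based permeability runs done in duplicate.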

CCRF-CEM [5] = assay: Induction of apoptosis in human CCRF-CEM cells assessed as early apoptotic cells at 5 time IC50 incubated for 24 hrs by Annexin V and propidium iodide staining based flow cytometry analysis (reference value: 1.4%); assay type: functional
CCRF-CEM [6] = assay: Induction of apoptosis in human CCRF-CEM cells assessed as reduction in caspase-3 expression at 5 time of IC50 incubated for 24 hrs by Western blot analysis; assay type: functional, cell-based
Summary of the method: (§3)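 Lysate 20 µg protein per lane on SDS-PAGE, transferred to nitrocellulose, blocked in 5% BSA/TBS-Tween. Probed overnight at 4 °C with anti-caspase-3, Bcl-2, Bcl-XL, β-actin, then HRP secondary 1 h. ECL chemiluminescence detection.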

[7] = Metabolic stability in human liver microsomes assessed as compound remaining at measured at 60 mins in presence of NADPH by RF-MS analysis; assay type: ADME, Microsome; conditions: read-out: Stability; summary of the method: as §1
CCRF-CEM [8] = assay: Induction of mitochondrial membrane potential loss in human CCRF-CEM cells assessed as cells with depolarized mitochondria (P2 gate) by measuring green fluorescence intensity at 1 time IC50 incubated for 24 hrs by JC-1 staining based flow cytometry (reference value: 2.1%)
CCRF-CEM [9] = assay: Induction of apoptosis in human CCRF-CEM cells assessed as viable cells at 1 time IC50 incubated for 24 hrs by Annexin V and propidium iodide staining based flow cytometry analysis (reference value: 98%); assay type: functional
[10] = Stability in human plasma assessed as compound remaining measured 15 mins by RF-MS analysis; assay type: ADME, cell-free; conditions: read-out: Stability
Summary of the method: (§4)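 Compounds incubated in human plasma in vitro for up to 2 h. Percent remaining sampled at 15, 30, 60 and 120 min. Run in triplicate.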

[11] = Apparent permeability of the compound across apical to basolateral side in human Caco-2 cells assessed as compound recovery; assay type: ADME, cell-based; conditions: read-out: Activity; summary of the method: as §2
[12] = Stability in human plasma assessed as compound remaining measured 30 mins by RF-MS analysis; assay type: ADME, cell-free; conditions: read-out: Stability; summary of the method: as §4
[13] = Apparent permeability of the compound in MDCK-MDR1 cells at 10 uM incubated for 1 hr by RF-MS analysis; assay type: ADME, cell-based, Canis lupus familiaris; conditions: dog; summary of the method: as §2
[14] = Cytotoxicity against human K562-Tax cells assessed as reduction in cell viability incubated for 72 hrs by MTS assay; assay type: functional, cell-based
[15] = Cytotoxicity against human BJ cells assessed as reduction in cell viability incubated for 72 hrs by MTS assay; assay type: toxicity, cell-based
[16] = Stability in human plasma assessed as compound remaining measured 120 mins by RF-MS analysis; assay type: ADME, cell-free; conditions: read-out: Stability; summary of the method: as §4
CEM-DNR = assay: Cytotoxicity against human CEM-DNR cells assessed as reduction in cell viability incubated for 72 hrs by MTS assay; assay type: functional, cell-based
CCRF-CEM [17] = assay: Induction of apoptosis in human CCRF-CEM cells assessed as reduction in Bcl-XL expression at 5 time of IC50 incubated for 24 hrs by Western blot analysis; assay type: functional, cell-based; summary of the method: as §3
[18] = Efflux ratio of apparent permeability across basolateral to apical side over apical to basolateral side in human Caco-2 cells; assay type: ADME, cell-based; summary of the method: as §2
CCRF-CEM [19] = assay: Induction of apoptosis in human CCRF-CEM cells assessed as late apoptotic cells at 1 time IC50 incubated for 24 hrs by Annexin V and propidium iodide staining based flow cytometry analysis (reference value: 0.5%); assay type: functional
[20] = Stability in human plasma assessed as compound remaining measured 60 mins by RF-MS analysis; assay type: ADME, cell-free; conditions: read-out: Stability; summary of the method: as §4
[21] = Metabolic stability in human liver microsomes assessed as compound remaining at measured at 15 mins in presence of NADPH by RF-MS analysis; assay type: ADME, Microsome; conditions: read-out: Stability; summary of the method: as §1
CCRF-CEM [22] = assay: Induction of apoptosis in human CCRF-CEM cells assessed as necrotic cells at 5 time IC50 incubated for 24 hrs by Annexin V and propidium iodide staining based flow cytometry analysis (reference value: 0.; assay type: functional
CCRF-CEM [23] = assay: Induction of apoptosis in human CCRF-CEM cells assessed as necrotic cells at 1 time IC50 incubated for 24 hrs by Annexin V and propidium iodide staining based flow cytometry analysis (reference value: 0.1%); assay type: functional
[24] = Apparent permeability of the compound in human Caco-2 cells; assay type: ADME, cell-based; summary of the method: as §2
A549 = assay: Cytotoxicity against human A549 cells assessed as reduction in cell viability incubated for 72 hrs by MTS assay; assay type: functional, cell-based; conditions: A549, 72 h
U2OS = assay: Cytotoxicity against human U2OS cells assessed as reduction in cell viability incubated for 72 hrs by MTS assay; assay type: functional, cell-based
[25] = Efflux ratio of apparent permeability across basolateral to apical side over apical to basolateral side in MDCK-MDR1 cells; assay type: ADME, cell-based, Canis lupus familiaris; conditions: dog; summary of the method: as §2
[26] = Plasma protein binding in human assessed as fraction bound at 10 uM by rapid equilibrium dialysis based RF-MS analysis; assay type: ADME, cell-free; conditions: read-out: PPB (converted)
Summary of the method: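 Human plasma protein binding measured by equilibrium dialysis and reported as percent fraction bound. Run in triplicate.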

CCRF-CEM [27] = assay: Induction of apoptosis in human CCRF-CEM cells assessed as late apoptotic cells at 5 time IC50 incubated for 24 hrs by Annexin V and propidium iodide staining based flow cytometry analysis (reference value: 0.5%); assay type: functional
HCT 116 TP53(-/-) = assay: Cytotoxicity against human HCT116-p53-null cells assessed as reduction in cell viability incubated for 72 hrs by MTS assay; assay type: functional, cell-based
CCRF-CEM [28] = assay: Induction of mitochondrial membrane potential loss in human CCRF-CEM cells assessed as cells with depolarized mitochondria (P2 gate) by measuring green fluorescence intensity at 5 time IC50 incubated for 24 hrs by JC-1 staining based flow cytometry (reference value: 2.1%)
CCRF-CEM [29] = assay: Induction of apoptosis in human CCRF-CEM cells assessed as viable cells at 5 time IC50 incubated for 24 hrs by Annexin V and propidium iodide staining based flow cytometry analysis (reference value: 98%); assay type: functional
HCT-116 = assay: Cytotoxicity against human HCT-116 cells assessed as reduction in cell viability incubated for 72 hrs by MTS assay; assay type: functional, cell-based; conditions: HCT-116, 72 h
CCRF-CEM [30] = assay: Induction of apoptosis in human CCRF-CEM cells assessed as reduction in Bcl-2 expression at 5 time of IC50 incubated for 24 hrs by Western blot analysis; assay type: functional, cell-based; summary of the method: as §3
CCRF-CEM [31] = assay: Cytotoxicity against human CCRF-CEM cells assessed as reduction in cell viability incubated for 72 hrs by MTS assay; assay type: functional, cell-based

Compound	Activity (CCRF-CEM [1])	IC50 (K562)	IC50 at 72 h [3]	recovery at 1 h, 10 µM [4]	Activity (CCRF-CEM [5])	Activity (CCRF-CEM [6])	remaining at 1 h [7]	Activity (CCRF-CEM [8])	Activity (CCRF-CEM [9])	remaining at 0.25 h [10]	recovery [11]	remaining at 0.5 h [12]	Papp at 1 h, 10 µM [13]	IC50 [14]	IC50 at 72 h [15]	remaining at 2 h [16]	IC50 (CEM-DNR)	Activity (CCRF-CEM [17])	Activity (CCRF-CEM [19])	remaining at 1 h [20]	other results
C[C@H]1[C@H](C)CC[C@]2(C(=O)O)CC[C@]3(C)C(=CC[C@@H]4[C@@]5(C)CC6=C(C7C(=O)N(c8ccccc8)C(=O)C7C=C6C(F)(F)F)C(C)(C)[C@@H]5CC[C@]43C)[C@H]12 (stereo partly specified)	3.6%	21 µM	> 50 µM	60.5%	10.9%	Active	45%	0.6%	93.6%	102%	69.2%	99.6%	0.33 ×10⁻⁶ cm/s	23 µM	10 µM	94.2%	> 50 µM	Active	2.8%	102%	remaining at 0.5 h [2]: 64%; efflux ratio [18]: 41.8; remaining at 0.25 h [21]: 82%; Activity (CCRF-CEM [22]): 0%; Activity (CCRF-CEM [23]): 0%; Papp [24]: 0.12 ×10⁻⁶ cm/s; IC50 (A549): 18 µM; IC50 (U2OS): 19 µM; efflux ratio [25]: 8.17; fraction unbound at 10 µM [26]: 0.292; Activity (CCRF-CEM [27]): 6.9%; IC50 (HCT 116 TP53(-/-)): 12 µM; Activity (CCRF-CEM [28]): 11.8%; Activity (CCRF-CEM [29]): 82.2%; IC50 (HCT-116): 13 µM; Activity (CCRF-CEM [30]): Active; IC50 (CCRF-CEM [31]): 4.3 µM
C=C(C)[C@@H]1CC[C@]2(C(=O)O)CC[C@]3(C)[C@H](CC[C@@H]4[C@@]5(C)CC6=C(C7C(=O)N(c8ccccc8)C(=O)C7C=C6C(F)(F)F)C(C)(C)[C@@H]5CC[C@]43C)[C@@H]12 (stereo partly specified)	4.3%	25 µM	28 µM	94.1%	5.2%	Active	79%	2%	92.5%	100%	86%	92.7%	0.1 ×10⁻⁶ cm/s	9.7 µM	> 50 µM	101%	20 µM	Active	3.2%	95.8%	remaining at 0.25 h [21]: 99%; Activity (CCRF-CEM [22]): 0.1%; Activity (CCRF-CEM [23]): 0%; Papp [24]: 0.04 ×10⁻⁶ cm/s; IC50 (A549): 9.7 µM; IC50 (U2OS): 7.6 µM; fraction unbound at 10 µM [26]: 0.273; Activity (CCRF-CEM [27]): 2.9%; IC50 (HCT 116 TP53(-/-)): 12 µM; Activity (CCRF-CEM [28]): 2.6%; Activity (CCRF-CEM [29]): 91.8%; IC50 (HCT-116): 7.8 µM; Activity (CCRF-CEM [30]): Active; IC50 (CCRF-CEM [31]): 4.2 µM
